Results on 2 compounds are retold here after ChEMBL document CHEMBL1121364, “Nucleoside conjugates as potential antitumor agents. 3. Synthesis and antitumor activity of 1-(beta-D-arabinofuranosyl)cytosine conjugates of corticosteroids” (1980).

Assay [1] has as its system L1210. Nature of the assay: In Vitro evaluation for the antiproliferative activity by observing the growth inhibition of L1210 lymphoid leukemia cells in culture at 72 hour. It is filed as functional, Mus musculus. In short, it runs like this: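 Growth of L1210 lymphoid leukemia cells in culture measured by Trypan blue exclusion of viable cells after 72 h of drug exposure. ED50 is the concentration giving 50% growth inhibition. In some runs the compound was first preincubated in medium at 37 °C for 24 or 48 h before the assay.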

The subject of assay [2] is L1210. Nature of the assay: Antitumor activity in the mice with intraperitoneal implanted L1210 lymphoid leukemia at the dose 75 mg/kg/day x 5 was determined as percentage increase in the life span as compared with control tumor bearers. The conditions noted are these: Mus musculus, L1210, ip. It is filed as functional. In short, it runs like this:
(§1)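 C3D2F1/J female mice (C3H/HeJ female × DBA/2J male), groups of six to eight, average weight 25 g. Inoculated ip with 1 × 10^6 L1210 ascites cells taken from DBA/2Ha donor mice bearing 3-5 day old tumors. Compounds were dissolved in 0.154 N NaOH, neutralized with 0.154 N HCl (final 0.9% NaCl), and given ip daily for 5 days from 24 h post-implant. Median survival T/C; ILS = (T/C − 1) × 100; 30-day survivors counted.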

In assay [3] the test system is L1210. In words: Antitumor activity in the mice with intraperitoneal implanted L1210 lymphoid leukemia at the dose 75 mg/kg/day x 5 was determined as Survival time in days; Range is 14-18 days. It is filed as functional, Mus musculus. In short, it runs like this: as §1
For assay [4], the system named is L1210. Nature of the assay: Antitumor activity in mice with intraperitoneal implanted L1210 lymphoid leukemia at the dose 25 mg/kg/day x 5 was determined as weight change (g/mouse) on 8th day. It is filed as functional. Put shortly:
(§2)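 C3D2F1/J female mice (C3H/HeJ × DBA/2J), groups of six to eight, average 25 g, inoculated ip with 1 × 10^6 L1210 ascites cells taken from DBA/2Ha donor mice carrying 3-5 day tumors. Compound dissolved in 0.154 N NaOH, then neutralized with 0.154 N HCl to give 0.9% NaCl. Given ip daily for 5 consecutive days starting 24 h after implantation. Body weight change per mouse recorded on day 8.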

Assay [5] deals with L1210. Nature of the assay: Antitumor activity in the mice with intraperitoneal implanted L1210 lymphoid leukemia at the dose of 75 mg/kg/day x 5 was determined as mean survival of treated group compared to untreated; 17.5/9.5. It is filed as functional, Mus musculus.
Assay [6] concerns L1210. Nature of the assay: Antitumor activity in the mice with intraperitoneal implanted L1210 lymphoid leukemia at the dose 50 mg/kg/day x 5 was determined and number of animals survived on 30 th day were reported; 0/8. It is filed as functional, Mus musculus. Put shortly:
(§3)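 Female C3D2F1/J mice (C3H/HeJ × DBA/2J), groups of six to eight, average weight 25 g. Each mouse got 1 × 10^6 L1210 ascites cells ip, taken from DBA/2Ha donor mice bearing 3-5 day tumors. Compound was dissolved in 0.154 N NaOH and neutralized with 0.154 N HCl (final 0.9% NaCl). Dosed ip daily ×5, starting 24 h after implant. Recorded body weight change on day 8, survival range, median survival and 30-day survivors. ILS = (T/C − 1) × 100.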

Assay [7] has as its system L1210. In words: Antitumor activity in the mice with intraperitoneal implanted L1210 lymphoid leukemia at the dose of 25 mg/kg/day x 5 was determined as mean survival of treated group compared to untreated; 14/8.5. It is filed as functional, Mus musculus. Put shortly: as §1
The subject of assay [8] is L1210. Nature of the assay: Antitumor activity in the mice with intraperitoneal implanted L1210 lymphoid leukemia at the dose 25 mg/kg/day x 5 was determined as Survival time in days; Range is 12-18 days. It is filed as functional, Mus musculus. In short, it runs like this: as §3
Assay [9] concerns L1210. Nature of the assay: Antitumor activity in mice with intraperitoneal implanted L1210 lymphoid leukemia at the dose 50 mg/kg/day x 5 was determined as weight change (g/mouse) on 8th day. It is filed as functional. Put shortly:
as §2

The test system of assay [10] is L1210. In words: Antitumor activity in the mice with intraperitoneal implanted L1210 lymphoid leukemia at the dose of 50 mg/kg/day x 5 was determined as mean survival of treated group compared to untreated; 16/9.5. It is filed as functional, Mus musculus. Put shortly: as §1
For assay [11], the system named is L1210. Nature of the assay: Antitumor activity in the mice with intraperitoneal implanted L1210 lymphoid leukemia at the dose 25 mg/kg/day x 5 was determined and number of animals survived on 30 th day were reported; 0/8. It is filed as functional, Mus musculus. In short, it runs like this:
as §3

The subject of assay [12] is L1210. Nature of the assay: Antitumor activity in mice with intraperitoneal implanted L1210 lymphoid leukemia at the dose 75 mg/kg/day x 5 was determined as weight change (g/mouse) on 8th day. It is filed as functional. Put shortly: as §2
The test system of assay [13] is L1210. In words: Antitumor activity in the mice with intraperitoneal implanted L1210 lymphoid leukemia at the dose 75 mg/kg/day x 5 was determined and number of animals survived on 30 th day were reported; 0/8. It is filed as functional, Mus musculus. Put shortly: as §1
In assay [14] the test system is L1210. Nature of the assay: Antitumor activity in the mice with intraperitoneal implanted L1210 lymphoid leukemia at the dose 50 mg/kg/day x 5 was determined as percentage increase in the life span as compared with control tumor bearers. It is filed as functional. Conditions: Mus musculus, L1210, ip. Put shortly: as §1
In assay [15] the test system is L1210. Nature of the assay: Antitumor activity in the mice with intraperitoneal implanted L1210 lymphoid leukemia at the dose 100 mg/kg/day x 5 was determined as Survival time in days; Range is 7-8 days. It is filed as functional, Mus musculus. In short, it runs like this:
as §3

Assay [16] concerns L1210. In words: Antitumor activity in the mice with intraperitoneal implanted L1210 lymphoid leukemia at the dose of 100 mg/kg/day x 5 was determined as mean survival of treated group compared to untreated; 7/11. It is filed as functional, Mus musculus. In short, it runs like this:
as §1

For assay [17], the system named is L1210. Nature of the assay: Antitumor activity in the mice with intraperitoneal implanted L1210 lymphoid leukemia at the dose 100 mg/kg/day x 5 was determined as percentage increase in the life span as compared with control tumor bearers. It is filed as functional. Conditions: Mus musculus, L1210, ip. In short, it runs like this:
as §3

Assay [18] concerns L1210. Nature of the assay: Antitumor activity in the mice with intraperitoneal implanted L1210 lymphoid leukemia at the dose 50 mg/kg/day x 5 was determined as Survival time in days; Range is 14-17 days. It is filed as functional, Mus musculus. Put shortly:
as §3

Assay [19] has as its system L1210. Nature of the assay: Antitumor activity in the mice with intraperitoneal implanted L1210 lymphoid leukemia at the dose 25 mg/kg/day x 5 was determined as percentage increase in the life span as compared with control tumor bearers. It is filed as functional. The conditions noted are these: Mus musculus, L1210, ip. In short, it runs like this:
as §3

The subject of assay [20] is L1210. In words: Antitumor activity in the mice with intraperitoneal implanted L1210 lymphoid leukemia at the dose 100 mg/kg/day x 5 was determined and number of animals survived on 30 th day were reported; 0/6. It is filed as functional, Mus musculus. In short, it runs like this:
as §3

For assay [21], the system named is L1210. In words: Antitumor activity in the mice with intraperitoneal implanted L1210 lymphoid leukemia at the dose 9.2 and 13.2 mg/kg/day x 5 was determined and number of animals survived on 30 th day were reported; 0/6. It is filed as functional, Mus musculus. Put shortly: as §1
Assay [22] relates to L1210. Nature of the assay: Antitumor activity in the mice with intraperitoneal implanted L1210 lymphoid leukemia at the dose 18 and 27.7 mg/kg/day x 5 was determined as percentage increase in the life span as compared with control tumor bearers. It is filed as functional, Mus musculus. In short, it runs like this: as §3
The test system of assay [23] is L1210. Nature of the assay: Antitumor activity in the mice with intraperitoneal implanted L1210 lymphoid leukemia at the dose 9.2 and 13.2 mg/kg/day x 5 was determined as Survival time in days; Range is 11-28 days. It is filed as functional, Mus musculus. In short, it runs like this:
as §1

In assay [24] the test system is L1210. Nature of the assay: Antitumor activity in the mice with intraperitoneal implanted L1210 lymphoid leukemia at the dose 18 and 27.7 mg/kg/day x 5 was determined as Survival time in days; Range is 9-17 days. It is filed as functional, Mus musculus. In short, it runs like this:
as §3

Assay [25] relates to L1210. Nature of the assay: Antitumor activity in the mice with intraperitoneal implanted L1210 lymphoid leukemia at the dose 9.2 and 13.2 mg/kg/day x 5 was determined as percentage increase in the life span as compared with control tumor bearers. It is filed as functional, Mus musculus. Put shortly: as §1
The subject of assay [26] is L1210. Nature of the assay: Antitumor activity in the mice with intraperitoneal implanted L1210 lymphoid leukemia at the dose of 9.2 and 13.2 mg/kg/day x 5 was determined as mean survival of treated group compared to untreated; 15/11. It is filed as functional, Mus musculus.
For assay [27], the system named is L1210. In words: Antitumor activity in mice with intraperitoneal implanted L1210 lymphoid leukemia at the dose 9.2 and 13.2 mg/kg/day x 5 was determined as weight change (g/mouse) on 8th day. It is filed as functional. Put shortly:
as §2

The test system of assay [28] is L1210. In words: Antitumor activity in the mice with intraperitoneal implanted L1210 lymphoid leukemia at the dose 18 and 27.7 mg/kg/day x 5 was determined and number of animals survived on 30 th day were reported; 0/8. It is filed as functional, Mus musculus. Put shortly: as §3
The test system of assay [29] is L1210. Nature of the assay: Antitumor activity in mice with intraperitoneal implanted L1210 lymphoid leukemia at the dose 18 and 27.7 mg/kg/day x 5 was determined as weight change (g/mouse) on 8th day. It is filed as functional. In short, it runs like this: as §2
The test system of assay [30] is L1210. In words: Antitumor activity in the mice with intraperitoneal implanted L1210 lymphoid leukemia at the dose of 18 and 27.7 mg/kg/day x 5 was determined as mean survival of treated group compared to untreated; 13/9. It is filed as functional, Mus musculus. Put shortly:
as §1

On to `C[C@]12CCC(=O)C=C1CC[C@H]1[C@@H]3CC[C@](O)(C(=O)COP(=O)(O)OC[C@H]4O[C@@H](n5ccc(N)nc5=O)[C@@H](O)[C@@H]4O)[C@@]3(C)C[C@H](O)[C@@]12F`, for which the “ED 50” value in assay [1] stood at 80 nM. Besides, in assay [2], the ILS at 75 mg/kg/day stood at 84%. Besides, the Survival time in assay [3] stood at 14 days; in assay [5], 17.5 days; in assay [8], 12 days; in assay [15], 7 days; in [18], 14 days. For the same compound, the results for the Weight change in assay [4], in [9] and in [12] were -1.09 g mouse-1, 0.39 g mouse-1 and 0.52 g mouse-1, respectively. The Survivors in assay [6], in assay [11], in [13] and in assay [20] was 0 in each case. Further, the T/C turned out to be 14 in assay [7], 16 in assay [10] and 7 in assay [16]. Further, the ILS at 50 mg/kg/day in assay [14] came out at 68%. The ILS at 100 mg/kg/day in [17] was -36%. Further, the ILS at 25 mg/kg/day in assay [19] came to 65%.

As to `C[C@H]1C[C@@H]2[C@H]([C@@H](O)C[C@@]3(C)[C@H]2CC[C@]3(O)C(=O)CO)[C@@]2(C)C=CC(=O)C=C12.Nc1ccn([C@@H]2O[C@H](CO)[C@@H](O)[C@@H]2O)c(=O)n1`, the Survivors in [21] and in assay [28] was 0 each time. Moreover, the figures for the ILS in assay [22] and in [25] were 44% and 36%, respectively. The Survival time in assay [23] worked out at 11 days; in [24], 9 days. Besides, the T/C in assay [26] is listed as 15; in assay [30], 13. Besides, the results for the Weight change in assay [27] and in assay [29] were -2.38 g mouse-1 and -1.38 g mouse-1, respectively.
